The target of data set [1] is Tyrosine-protein kinase Blk (Homo sapiens, UniProt P51451). The experiment in a line: Inhibition of BLK (unknown origin).
Data set [2] addresses Mitogen-activated protein kinase 3 (Homo sapiens, UniProt P27361). The data set can be described thus: Inhibition of MAPK3 (unknown origin).
For data set [3], the system named is Mus musculus. The data set can be described thus: Antialzheimer activity in 5XFAD mouse assessed as iron reactivity by measuring hemosiderin intensity of prussian blue staining in thalamus at 1200 ppm administered as rodent chow starting from 1.5 months and measured after 4 months by confocal microscopic analysis (reference value: 0.1 to 4.094 a.u.). Type of data set: functional. To be noted: route po, time 2.5 months, 1825 h. Summed up: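 Wild-type or 5xFAD mice fed PLX5622 (1200 ppm) in AIN-76A chow from 1.5 months of age, examined in 4- and 7-month-old cohorts. Brain sections stained with a Prussian blue kit per kit instructions to detect iron deposits (microbleeds).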

The target in the next data set is SRSF protein kinase 1 (Homo sapiens, UniProt Q96SB4). The data set can be described thus: Inhibition of SRPK1 (unknown origin).
Chain of SRSF protein kinase 1 (Q96SB4 whole entry): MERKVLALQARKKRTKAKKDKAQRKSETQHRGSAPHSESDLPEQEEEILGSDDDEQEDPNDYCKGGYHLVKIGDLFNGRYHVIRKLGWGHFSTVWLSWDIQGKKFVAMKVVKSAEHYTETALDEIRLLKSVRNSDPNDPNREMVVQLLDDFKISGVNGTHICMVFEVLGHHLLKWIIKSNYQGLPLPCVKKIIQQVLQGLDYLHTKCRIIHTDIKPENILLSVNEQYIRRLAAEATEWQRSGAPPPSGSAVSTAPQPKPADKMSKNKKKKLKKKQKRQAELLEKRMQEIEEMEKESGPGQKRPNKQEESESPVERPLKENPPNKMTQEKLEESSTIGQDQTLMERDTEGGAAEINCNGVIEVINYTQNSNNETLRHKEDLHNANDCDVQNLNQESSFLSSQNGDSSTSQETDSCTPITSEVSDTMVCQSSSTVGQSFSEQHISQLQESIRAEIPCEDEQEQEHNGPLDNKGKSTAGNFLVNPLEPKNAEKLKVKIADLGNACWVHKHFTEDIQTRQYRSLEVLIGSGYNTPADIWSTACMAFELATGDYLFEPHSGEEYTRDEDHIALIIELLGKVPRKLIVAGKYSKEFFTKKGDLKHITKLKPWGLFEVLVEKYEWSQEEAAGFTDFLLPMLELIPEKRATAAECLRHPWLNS
Data set [4] is described as follows: Cmax in mouse at 45 mg/kg, po administered as single dose via gavage. Format: ADME, organism-based. To be noted: in vivo.
Data set [5] concerns the target Mitogen-activated protein kinase kinase kinase kinase 2 (Homo sapiens, UniProt Q12851). The data set can be described thus: Inhibition of MAP4K2 (unknown origin).
The test system of data set [6] is Mus musculus. The experiment in a line: Antialzheimer activity in 5XFAD mouse assessed as number of GFAP positive cell per FOV in retro spinal cortex at 1200 ppm administered as rodent chow for 10 to 24 weeks by immunolabelling based confocal microscopic analysis (reference value: 217 to 477). Format: functional. The conditions noted are these: route po, time 10-24 weeks.

In data set [7] the target is Tyrosine-protein kinase ZAP-70 (Homo sapiens, UniProt P43403). The data set can be described thus: Inhibition of ZAP70 (unknown origin).
Chain of Tyrosine-protein kinase ZAP-70 (P43403 whole entry): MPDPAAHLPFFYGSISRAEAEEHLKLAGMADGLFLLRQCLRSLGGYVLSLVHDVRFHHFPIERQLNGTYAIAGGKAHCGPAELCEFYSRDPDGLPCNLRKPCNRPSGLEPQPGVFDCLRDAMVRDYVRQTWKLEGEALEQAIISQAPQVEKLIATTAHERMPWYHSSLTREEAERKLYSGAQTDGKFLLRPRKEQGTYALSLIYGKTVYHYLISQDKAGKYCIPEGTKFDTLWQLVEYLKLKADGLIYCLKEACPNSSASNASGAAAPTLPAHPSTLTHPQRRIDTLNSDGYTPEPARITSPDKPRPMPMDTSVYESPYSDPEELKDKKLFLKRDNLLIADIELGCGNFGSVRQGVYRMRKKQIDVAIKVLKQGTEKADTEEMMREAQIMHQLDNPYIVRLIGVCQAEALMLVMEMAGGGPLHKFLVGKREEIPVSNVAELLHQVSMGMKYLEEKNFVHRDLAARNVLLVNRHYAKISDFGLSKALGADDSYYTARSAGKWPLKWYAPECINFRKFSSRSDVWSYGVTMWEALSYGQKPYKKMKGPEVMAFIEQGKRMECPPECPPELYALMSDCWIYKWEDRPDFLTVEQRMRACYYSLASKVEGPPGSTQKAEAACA
A short description of data set [8]: Effect on Cst7 gene expression in 5XFAD mouse cortex at 1200 ppm administered as rodent chow starting from 1.5 months and measured after 7 months by RNA-Seq analysis (reference value: 9.853 to 27.586 RPKM). Type of data set: functional. To be noted: route po, time 5.5 months, 4015 h.
The target in data set [9] is Calcium/calmodulin-dependent protein kinase type 1 (Homo sapiens, UniProt Q14012). The experiment in a line: Inhibition of CAMK1 (unknown origin).
Chain of Calcium/calmodulin-dependent protein kinase type 1 (Q14012 whole entry): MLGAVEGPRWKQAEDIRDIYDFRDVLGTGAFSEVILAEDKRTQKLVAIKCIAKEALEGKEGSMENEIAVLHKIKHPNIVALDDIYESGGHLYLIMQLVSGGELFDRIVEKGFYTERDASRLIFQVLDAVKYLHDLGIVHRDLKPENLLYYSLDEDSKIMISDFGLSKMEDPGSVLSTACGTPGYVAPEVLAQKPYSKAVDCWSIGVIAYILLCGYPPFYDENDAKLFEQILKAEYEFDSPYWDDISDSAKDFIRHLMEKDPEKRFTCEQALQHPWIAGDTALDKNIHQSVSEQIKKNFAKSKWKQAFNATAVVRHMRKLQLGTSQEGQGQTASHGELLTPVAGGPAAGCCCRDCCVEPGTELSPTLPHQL
The nature of data set [10]: Toxicity in wildtype mouse assessed as number of open arm entries at 1200 ppm administered as rodent chow for 10 to 24 weeks by Elevated plus maze test (reference value: 7 to 29). The conditions noted are these: in vivo, po, time 10-24 weeks.
Data set [11] has as its target T1, Macrophage colony-stimulating factor 1 receptor (Mus musculus) (UniProt P09581).
T1 sequence (whole entry): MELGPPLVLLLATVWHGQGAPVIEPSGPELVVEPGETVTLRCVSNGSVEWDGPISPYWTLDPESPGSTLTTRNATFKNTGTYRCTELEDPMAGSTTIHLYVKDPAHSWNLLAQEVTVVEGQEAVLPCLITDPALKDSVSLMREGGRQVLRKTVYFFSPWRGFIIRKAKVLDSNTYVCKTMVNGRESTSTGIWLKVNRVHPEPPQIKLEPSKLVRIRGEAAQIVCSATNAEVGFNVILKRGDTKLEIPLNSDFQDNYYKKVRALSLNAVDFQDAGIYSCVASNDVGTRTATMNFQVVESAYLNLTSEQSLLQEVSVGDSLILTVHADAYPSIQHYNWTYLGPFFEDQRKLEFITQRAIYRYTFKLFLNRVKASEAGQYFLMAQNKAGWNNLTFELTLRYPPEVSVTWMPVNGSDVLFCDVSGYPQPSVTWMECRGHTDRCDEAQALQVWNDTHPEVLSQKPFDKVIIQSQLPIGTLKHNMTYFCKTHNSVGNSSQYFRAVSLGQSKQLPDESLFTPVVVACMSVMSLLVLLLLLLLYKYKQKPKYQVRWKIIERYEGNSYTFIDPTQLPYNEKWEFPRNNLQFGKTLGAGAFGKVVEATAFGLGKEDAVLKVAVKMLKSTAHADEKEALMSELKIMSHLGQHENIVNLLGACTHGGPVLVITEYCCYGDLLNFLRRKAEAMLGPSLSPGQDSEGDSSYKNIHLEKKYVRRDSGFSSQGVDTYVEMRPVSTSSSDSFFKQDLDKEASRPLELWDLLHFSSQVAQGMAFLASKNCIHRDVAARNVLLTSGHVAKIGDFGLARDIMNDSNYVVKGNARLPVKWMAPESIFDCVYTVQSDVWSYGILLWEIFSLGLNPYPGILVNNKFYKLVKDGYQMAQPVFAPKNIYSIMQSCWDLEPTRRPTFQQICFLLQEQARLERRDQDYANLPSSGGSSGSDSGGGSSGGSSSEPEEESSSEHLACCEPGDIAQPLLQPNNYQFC
The experiment in a line: In vivo inhibition of CSF1R in wildtype mouse assessed as number of Iba1 positive cells per FOV in somatosensory cortex at 1200 ppm administered as rodent chow starting from 1.5 months to 4 months followed by compound removal and measured after 1 months by immunolabelling based confocal microscopic analysis (reference value: 304 to 351). Type of data set: functional. The conditions noted are these: route po, time 2.5 months.

Data set [12] is described as follows: Effect on Clec7a gene expression in 5XFAD mouse cortex at 1200 ppm administered as rodent chow starting from 1.5 months and measured after 7 months by RNA-Seq analysis (reference value: 2.323 to 6.756 RPKM). Format: functional. To be noted: route po, time 5.5 months, 4015 h. The method in brief:
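WT and 5xFAD mice were treated with 1200 ppm PLX5622 chow or control chow from 1.5 to 7 months of age. Brains were microdissected into cortex, hippocampus and thalamus, and RNA was extracted from tissue powder. Whole-transcriptome RNA-Seq libraries were sequenced, with n = 4 per group per region (48 samples).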

Data set [13] in a line: Volume of distribution at steady state in mouse at 1.92 mg/kg, iv administered as single dose. To be noted: in vivo, read-out: Vdss. Type of data set: ADME, organism-based.
For data set [14], the target named is Dual specificity tyrosine-phosphorylation-regulated kinase 1A (Homo sapiens, UniProt Q13627). The experiment in a line: Inhibition of DYRK1A (unknown origin).
Data set [15] in a line: Toxicity in wildtype mouse assessed as number of entries to center zone at 1200 ppm administered as rodent chow for 10 to 24 weeks by Open field test (reference value: 19 to 63). To be noted: in vivo, po, time 10-24 weeks.
For data set [16], the target named is Serine/threonine-protein kinase PLK3 (Homo sapiens, UniProt Q9H4B4). The experiment in a line: Inhibition of PLK3 (unknown origin).
Chain of Serine/threonine-protein kinase PLK3 (Q9H4B4 whole entry): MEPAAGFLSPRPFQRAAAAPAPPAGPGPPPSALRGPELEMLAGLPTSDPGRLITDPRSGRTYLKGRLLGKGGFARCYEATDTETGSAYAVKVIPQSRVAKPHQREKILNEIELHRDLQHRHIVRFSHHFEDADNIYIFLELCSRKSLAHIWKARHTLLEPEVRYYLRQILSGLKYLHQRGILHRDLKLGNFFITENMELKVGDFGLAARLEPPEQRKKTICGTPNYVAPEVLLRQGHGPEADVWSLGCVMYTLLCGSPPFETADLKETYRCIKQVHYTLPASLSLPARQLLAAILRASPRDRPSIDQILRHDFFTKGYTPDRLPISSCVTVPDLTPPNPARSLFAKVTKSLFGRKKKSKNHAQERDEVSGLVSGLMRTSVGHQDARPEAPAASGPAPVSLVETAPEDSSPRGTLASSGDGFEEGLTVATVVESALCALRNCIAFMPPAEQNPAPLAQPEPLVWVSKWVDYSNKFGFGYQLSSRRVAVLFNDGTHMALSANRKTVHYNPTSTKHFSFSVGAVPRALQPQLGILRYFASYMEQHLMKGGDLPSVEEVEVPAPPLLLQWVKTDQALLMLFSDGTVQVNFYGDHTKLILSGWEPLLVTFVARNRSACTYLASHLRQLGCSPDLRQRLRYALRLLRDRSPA
Data set [17] is described as follows: Oral bioavailability in dog at 45 mg/kg administered as single via gavage. To be noted: in vivo. Type of data set: ADME, organism-based, Canis lupus familiaris.
In data set [18] the target is G protein-coupled receptor kinase 3 (Homo sapiens, UniProt P35626). The data set can be described thus: Inhibition of ADRBK2 (unknown origin).
Data set [19] concerns the target Inhibitor of nuclear factor kappa-B kinase subunit epsilon (Homo sapiens, UniProt Q14164). The experiment in a line: Inhibition of IKBKE (unknown origin).
Data set [20] has as its target Serine/threonine-protein kinase MARK1 (Homo sapiens, UniProt Q9P0L2). The experiment in a line: Inhibition of MARK1 (unknown origin).
Data set [21] has as its system Mus musculus. The data set can be described thus: Prevention of Grn gene upregulation in 5XFAD mouse hippocampus at 1200 ppm administered as rodent chow starting from 1.5 months and measured after 7 months by Nanostring analysis. Type of data set: functional, tissue-based. To be noted: route po, time 5.5 months.
A short description of data set [22]: AUC (0 to infinity) in male rat at 45 mg/kg, po administered as single dose via gavage. Type of data set: ADME, organism-based. The conditions noted are these: in vivo.
Data set [23] deals with Calcium/calmodulin-dependent protein kinase type II subunit delta (Homo sapiens, UniProt Q13557). The data set can be described thus: Inhibition of CAMK2D (unknown origin).
Chain of Calcium/calmodulin-dependent protein kinase type II subunit delta (Q13557 whole entry): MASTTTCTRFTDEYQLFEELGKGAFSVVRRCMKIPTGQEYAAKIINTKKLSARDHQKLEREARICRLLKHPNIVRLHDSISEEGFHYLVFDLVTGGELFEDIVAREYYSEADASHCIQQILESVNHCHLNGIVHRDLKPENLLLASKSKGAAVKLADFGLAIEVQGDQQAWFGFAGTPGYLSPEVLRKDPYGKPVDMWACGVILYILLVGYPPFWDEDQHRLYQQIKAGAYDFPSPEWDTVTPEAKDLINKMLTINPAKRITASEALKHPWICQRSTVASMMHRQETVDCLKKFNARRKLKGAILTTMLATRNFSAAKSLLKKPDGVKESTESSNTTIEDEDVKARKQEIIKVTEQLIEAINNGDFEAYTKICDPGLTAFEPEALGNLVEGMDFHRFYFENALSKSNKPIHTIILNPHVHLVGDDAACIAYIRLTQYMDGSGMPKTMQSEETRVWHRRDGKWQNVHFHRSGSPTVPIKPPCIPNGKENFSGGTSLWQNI

Structures are written as SMILES. Calls of active or inactive are those of the source. The rule behind the calls is not given here. Where only a bound is given, the exact number is not on record here.

Chain of Inhibitor of nuclear factor kappa-B kinase subunit epsilon (Q14164 whole entry): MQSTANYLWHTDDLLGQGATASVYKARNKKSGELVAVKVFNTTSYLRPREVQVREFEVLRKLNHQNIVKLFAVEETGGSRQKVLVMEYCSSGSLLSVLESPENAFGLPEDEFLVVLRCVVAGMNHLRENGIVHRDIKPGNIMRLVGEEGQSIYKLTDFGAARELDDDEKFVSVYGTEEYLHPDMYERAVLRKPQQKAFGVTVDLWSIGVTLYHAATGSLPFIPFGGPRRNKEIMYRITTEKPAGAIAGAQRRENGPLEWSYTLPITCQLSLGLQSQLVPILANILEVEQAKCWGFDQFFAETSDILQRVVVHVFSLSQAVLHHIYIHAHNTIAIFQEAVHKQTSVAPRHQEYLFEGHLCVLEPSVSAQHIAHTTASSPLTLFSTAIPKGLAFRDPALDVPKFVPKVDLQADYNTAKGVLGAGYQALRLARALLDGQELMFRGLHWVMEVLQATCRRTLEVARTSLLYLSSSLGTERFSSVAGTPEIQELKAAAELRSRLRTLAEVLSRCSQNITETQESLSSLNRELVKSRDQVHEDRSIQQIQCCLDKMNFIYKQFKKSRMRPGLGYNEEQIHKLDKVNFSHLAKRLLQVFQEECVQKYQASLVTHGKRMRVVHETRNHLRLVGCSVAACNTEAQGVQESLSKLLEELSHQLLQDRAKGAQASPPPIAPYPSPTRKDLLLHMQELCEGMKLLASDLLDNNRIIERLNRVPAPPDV
Chain of Mitogen-activated protein kinase kinase kinase kinase 2 (Q12851 whole entry): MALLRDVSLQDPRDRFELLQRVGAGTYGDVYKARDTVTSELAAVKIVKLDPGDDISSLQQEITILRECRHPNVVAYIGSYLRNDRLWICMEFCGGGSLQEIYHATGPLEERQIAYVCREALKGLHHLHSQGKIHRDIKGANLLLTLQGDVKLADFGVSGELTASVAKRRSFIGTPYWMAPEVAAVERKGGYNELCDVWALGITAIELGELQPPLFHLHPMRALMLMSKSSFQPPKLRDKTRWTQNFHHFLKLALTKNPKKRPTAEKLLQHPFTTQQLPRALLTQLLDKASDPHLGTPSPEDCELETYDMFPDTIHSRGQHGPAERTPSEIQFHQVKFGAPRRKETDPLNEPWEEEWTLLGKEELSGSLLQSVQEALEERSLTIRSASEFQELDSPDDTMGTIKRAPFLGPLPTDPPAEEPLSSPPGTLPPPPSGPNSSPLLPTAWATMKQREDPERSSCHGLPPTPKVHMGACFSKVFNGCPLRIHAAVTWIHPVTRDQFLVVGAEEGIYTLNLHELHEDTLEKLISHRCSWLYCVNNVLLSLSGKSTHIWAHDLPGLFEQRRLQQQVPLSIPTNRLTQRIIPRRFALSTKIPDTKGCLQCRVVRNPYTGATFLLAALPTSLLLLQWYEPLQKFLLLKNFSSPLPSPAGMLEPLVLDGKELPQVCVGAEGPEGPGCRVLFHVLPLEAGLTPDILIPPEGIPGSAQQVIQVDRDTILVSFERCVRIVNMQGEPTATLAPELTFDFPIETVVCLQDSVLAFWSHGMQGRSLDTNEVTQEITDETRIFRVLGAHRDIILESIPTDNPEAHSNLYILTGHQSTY
Chain of Tyrosine-protein kinase Blk (P51451 whole entry): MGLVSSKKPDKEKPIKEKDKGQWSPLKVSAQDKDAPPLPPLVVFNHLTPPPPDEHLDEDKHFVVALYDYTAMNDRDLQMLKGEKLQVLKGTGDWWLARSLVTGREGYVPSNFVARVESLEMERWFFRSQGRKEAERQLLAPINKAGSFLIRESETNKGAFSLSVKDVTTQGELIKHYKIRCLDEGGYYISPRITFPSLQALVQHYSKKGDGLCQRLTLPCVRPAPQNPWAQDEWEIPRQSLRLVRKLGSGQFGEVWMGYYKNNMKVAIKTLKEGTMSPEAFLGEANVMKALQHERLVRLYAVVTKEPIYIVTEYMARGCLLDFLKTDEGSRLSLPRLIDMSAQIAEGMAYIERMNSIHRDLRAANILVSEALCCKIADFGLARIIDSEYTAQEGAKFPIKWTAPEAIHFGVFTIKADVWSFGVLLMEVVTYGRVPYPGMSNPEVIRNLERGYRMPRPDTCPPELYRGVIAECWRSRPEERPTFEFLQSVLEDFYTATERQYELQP

Turning to `COc1ncc(F)cc1CNc1ccc(Cc2c[nH]c3ncc(C)cc23)c(F)n1` [PLX-5622], the IC50 (in data set [1]; in [2]; at SRSF protein kinase 1; in [5]; in data set [7]; in data set [9]) was > 1 µM each time. Moreover, the IC50 in data set [14], in [16], in data set [18], in data set [19], in data set [20] and in [23] was > 1 µM throughout. Further, in the data set on Mus musculus [3], the Flu intensity came to 0.249 a.u. Also, in data set [4], the Cmax amounted to 26300 ng/mL. For the same compound, the Activity in the data set on Mus musculus [6] is 92; in data set [8], 0.887 RPKM; in data set [10], 6; in data set [11], 108; in [12], 0.051 RPKM; in data set [15] it was 14. Besides, in data set [13], the Vd was found to be 0.34 L/kg. The bioavailability in data set [17] turned out to be 34%. The outcome in the data set on Mus musculus [21] was Active. Besides, in [22], the AUC(0-inf) worked out at 99600 ng·h/mL.

The IC50 is the concentration that gives 50% inhibition. For orientation: Cmax means the highest concentration seen after dosing. One may read the bioavailability as dose-corrected exposure relative to a reference, in per cent. Read a high bioavailability as good availability. By AUC(0-inf) is commonly meant the area under the concentration-time curve extrapolated to infinity. The low end stands for low exposure, the high end for high exposure.

Values taken from ChEMBL document CHEMBL5649170, “Sustained microglial depletion with CSF1R inhibitor impairs parenchymal plaque development in an Alzheimer's disease model” (Nat Commun, 2019).
